Data on two compounds can be found in ChEMBL document CHEMBL4842312, “Phenoxazine nucleoside derivatives with a multiple activity against RNA and DNA viruses” (Eur J Med Chem, 2021).

What all share (assay type): functional, organism-based
Assay [1] has as its system Tick-borne encephalitis virus. Briefly: Antiviral activity against Tick-borne encephalitis virus infected in PEK cells assessed as reduction in viral plaque formation incubated for 1 hr by Reed-Muench method.
Assay [2] relates to Human alphaherpesvirus 3. The assay is described as follows: Antiviral activity against wild type Varicella zoster virus infected in HEL cells assessed as reduction in viral plaque formation incubated for 2 hrs. Particulars: Human alphaherpesvirus 3, HEL. The gist of the method:
(§1)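 Confluent HEL cultures received 100 CCID50 or 20 PFU of virus, with 2 h adsorption before inoculum removal. Cells were then incubated with compound from 100 μM downward. Cytopathicity or plaques were scored once untreated infected controls reached completion.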

The subject of assay [3] is Human alphaherpesvirus 3. The assay is described as follows: Antiviral activity against thymidine kinase deficient Varicella zoster virus infected in HEL cells assessed as reduction in viral plaque formation incubated for 2 hrs. Particulars: Human alphaherpesvirus 3, HEL. The gist of the method: as §1

One may read the EC50 as the concentration giving half of the maximal effect. Take `COc1ccc(C(OC[C@H]2O[C@@H](n3cc4c(nc3=O)Nc3ccccc3O4)C[C@@H]2O)(c2ccccc2)c2ccc(OC)cc2)cc1`: the EC50 in assay [1] turned out to be 400 nM. In the case of `O=c1nc2c(cn1[C@H]1C[C@H](O)[C@@H](CO)O1)Oc1ccccc1N2`, the EC50 was 60 nM in the assay on Human alphaherpesvirus 3 [2] and 10000 nM in the assay with Human alphaherpesvirus 3 [3].
